{"source": "paper PMC6639057", "about": "(Investigational new drugs, 2018)", "key": {"advanced solid tumors": {"test_system": "advanced solid tumors", "test": "Tumor response, dose-escalation cohorts", "assay_type": "in vivo, human", "conditions": "for Best overall response: Complete response / Best overall response: Partial response / Best overall response: Progressive disease / Best overall response: Stable disease / Best overall response: Unable to evaluate: Central read, RECIST 1.1", "in_short": "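Adults with refractory advanced solid tumours took the drug orally once each morning on days 1–4 of 14-day cycles, fasting from 2 h predose (water only) until 1 h postdose. Doses were 1–30 mg (and 25 mg) without G-CSF, or 30–50 mg with subcutaneous G-CSF (300 or 480 µg daily). Scans were read centrally by RECIST 1.1 and locally by RECIST 1.0, with GCIG criteria for ovarian tumours.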"}, "[1]": {"test_system": "taxane- and platinum-resistant ovarian cancer", "test": "Tumor response, dose-expansion ovarian cancer cohort", "assay_type": "in vivo, human"}, "[2]": {"conditions": "escalation 30 mg + G-CSF (n = 6)"}, "[3]": {"conditions": "escalation 35 mg + G-CSF (n = 3)"}, "[4]": {"conditions": "escalation 40 mg + G-CSF (n = 11)"}, "[5]": {"conditions": "escalation 50 mg + G-CSF (n = 4)"}, "[6]": {"conditions": "escalation 1, 2, 4, 8 mg (n = 4)"}, "[7]": {"conditions": "Central read, RECIST 1.1, expansion 40 mg + G-CSF, OC (n = 29)"}, "[8]": {"conditions": "GCIG criteria (RECIST 1.1 and CA 125), expansion 40 mg + G-CSF, OC (n = 29)"}, "[9]": {"conditions": "Local read, RECIST 1.0, expansion 40 mg + G-CSF, OC (n = 29)"}}, "note": "Where “and” joins values, the source holds several entries; their conditions need not be identical. Identical values can stand only once. Marks after values point to notes of the source that are not given here."}
{"smiles": "Cc1csc(-c2nnc(Nc3ccc(Oc4ncccc4-c4ccnc(N)n4)cc3)c3ccccc23)c1", "note": "[AMG 900]", "values": [{"measurement": "Duration of stable disease, one patient with medullary thyroid cancer", "setting": "advanced solid tumors; 24 mg", "result": "> 3.5", "unit": "years"}, {"measurement": "Tumor response, one patient with clear-cell endometrial cancer", "setting": "advanced solid tumors; 30 mg + G-CSF", "result": "partial response per RECIST 1.0 (local read) that was not confirmed per RECIST 1.1 (central read)"}, {"measurement": "Tumor response, one patient with ovarian cancer", "setting": "advanced solid tumors; 30 mg, RECIST 1.1 and GCIG criteria (central read)", "result": "partial response"}, {"measurement": "Best overall response: Complete response", "setting": "advanced solid tumors; escalation 16 mg (n = 3)", "result": "0 Patients (%)"}, {"measurement": "Best overall response: Partial response", "setting": "advanced solid tumors; escalation 16 mg (n = 3)", "result": "0 Patients (%)"}, {"measurement": "Best overall response: Progressive disease", "setting": "advanced solid tumors; escalation 16 mg (n = 3)", "result": "0 Patients (%)"}, {"measurement": "Best overall response: Stable disease", "setting": "advanced solid tumors; escalation 16 mg (n = 3)", "result": "2 (67) Patients (%)"}, {"measurement": "Best overall response: Unable to evaluate", "setting": "advanced solid tumors; escalation 16 mg (n = 3)", "result": "1 (33) Patients (%)"}, {"measurement": "Best overall response: Complete response", "setting": "advanced solid tumors; escalation 24 mg (n = 6)", "result": "0 Patients (%)"}, {"measurement": "Best overall response: Partial response", "setting": "advanced solid tumors; escalation 24 mg (n = 6)", "result": "0 Patients (%)"}, {"measurement": "Best overall response: Progressive disease", "setting": "advanced solid tumors; escalation 24 mg (n = 6)", "result": "1 (17) Patients (%)"}, {"measurement": "Best overall response: Stable disease", "setting": "advanced solid tumors; escalation 24 mg (n = 6)", "result": "5 (83) Patients (%)"}, {"measurement": "Best overall response: Unable to evaluate", "setting": "advanced solid tumors; escalation 24 mg (n = 6)", "result": "0 Patients (%)"}, {"measurement": "Best overall response: Complete response", "setting": "advanced solid tumors; escalation 25 mg (n = 7)", "result": "0 Patients (%)"}, {"measurement": "Best overall response: Partial response", "setting": "advanced solid tumors; escalation 25 mg (n = 7)", "result": "0 Patients (%)"}, {"measurement": "Best overall response: Progressive disease", "setting": "advanced solid tumors; escalation 25 mg (n = 7)", "result": "1 (14) Patients (%)"}, {"measurement": "Best overall response: Stable disease", "setting": "advanced solid tumors; escalation 25 mg (n = 7)", "result": "4 (57) Patients (%)"}, {"measurement": "Best overall response: Unable to evaluate", "setting": "advanced solid tumors; escalation 25 mg (n = 7)", "result": "2 (29) Patients (%)"}, {"measurement": "Best overall response: Complete response", "setting": "advanced solid tumors; escalation 30 mg (n = 6)", "result": "0 Patients (%)"}, {"measurement": "Best overall response: Progressive disease", "setting": "advanced solid tumors; escalation 30 mg (n = 6)", "result": "1 (17) Patients (%)"}, {"measurement": "Best overall response: Stable disease", "setting": "advanced solid tumors; escalation 30 mg (n = 6)", "result": "3 (50) Patients (%)"}, {"measurement": "Best overall response: Unable to evaluate", "setting": "advanced solid tumors; escalation 30 mg (n = 6)", "result": "1 (17) Patients (%)"}, {"measurement": "Best overall response: Partial response", "setting": "advanced solid tumors; escalation 30 mg (n = 6), patient also had a response by GCIG CA 125 criteria", "result": "1 (17)^b Patients (%)"}, {"measurement": "Best overall response: Complete response", "setting": "advanced solid tumors; [2]", "result": "0 Patients (%)"}, {"measurement": "Best overall response: Partial response", "setting": "advanced solid tumors; [2]", "result": "0 Patients (%)"}, {"measurement": "Best overall response: Progressive disease", "setting": "advanced solid tumors; [2]", "result": "3 (50) Patients (%)"}, {"measurement": "Best overall response: Stable disease", "setting": "advanced solid tumors; [2]", "result": "3 (50) Patients (%)"}, {"measurement": "Best overall response: Unable to evaluate", "setting": "advanced solid tumors; [2]", "result": "0 Patients (%)"}, {"measurement": "Best overall response: Complete response", "setting": "advanced solid tumors; [3]", "result": "0 Patients (%)"}, {"measurement": "Best overall response: Partial response", "setting": "advanced solid tumors; [3]", "result": "0 Patients (%)"}, {"measurement": "Best overall response: Progressive disease", "setting": "advanced solid tumors; [3]", "result": "2 (67) Patients (%)"}, {"measurement": "Best overall response: Stable disease", "setting": "advanced solid tumors; [3]", "result": "1 (33) Patients (%)"}, {"measurement": "Best overall response: Unable to evaluate", "setting": "advanced solid tumors; [3]", "result": "0 Patients (%)"}, {"measurement": "Best overall response: Complete response", "setting": "advanced solid tumors; [4]", "result": "0 Patients (%)"}, {"measurement": "Best overall response: Partial response", "setting": "advanced solid tumors; [4]", "result": "0 Patients (%)"}, {"measurement": "Best overall response: Progressive disease", "setting": "advanced solid tumors; [4]", "result": "2 (18) Patients (%)"}, {"measurement": "Best overall response: Stable disease", "setting": "advanced solid tumors; [4]", "result": "7 (64) Patients (%)"}, {"measurement": "Best overall response: Unable to evaluate", "setting": "advanced solid tumors; [4]", "result": "2 (18) Patients (%)"}, {"measurement": "Best overall response: Complete response", "setting": "advanced solid tumors; [5]", "result": "0 Patients (%)"}, {"measurement": "Best overall response: Partial response", "setting": "advanced solid tumors; [5]", "result": "0 Patients (%)"}, {"measurement": "Best overall response: Progressive disease", "setting": "advanced solid tumors; [5]", "result": "0 Patients (%)"}, {"measurement": "Best overall response: Stable disease", "setting": "advanced solid tumors; [5]", "result": "2 (50) Patients (%)"}, {"measurement": "Best overall response: Unable to evaluate", "setting": "advanced solid tumors; [5]", "result": "2 (50) Patients (%)"}, {"measurement": "Best overall response: Complete response", "setting": "advanced solid tumors; [6]", "result": "0 Patients (%)"}, {"measurement": "Best overall response: Partial response", "setting": "advanced solid tumors; [6]", "result": "0 Patients (%)"}, {"measurement": "Best overall response: Progressive disease", "setting": "advanced solid tumors; [6]", "result": "2 (50) Patients (%)"}, {"measurement": "Best overall response: Stable disease", "setting": "advanced solid tumors; [6]", "result": "2 (50) Patients (%)"}, {"measurement": "Best overall response: Unable to evaluate", "setting": "advanced solid tumors; [6]", "result": "0 Patients (%)"}, {"measurement": "Progressive disease", "setting": "advanced solid tumors; dose-escalation phase (12 patients of 50)", "result": 24, "unit": "%"}, {"measurement": "Stable disease (best response)", "setting": "advanced solid tumors; dose-escalation phase, RECIST 1.1 (29 patients of 50)", "result": 58, "unit": "%"}, {"measurement": "Progression-free survival, median (80% CI)", "setting": "[1]; Central read, RECIST 1.1, Kaplan-Meier, expansion 40 mg + G-CSF, OC (n = 29)", "result": "31.7 (23.7–47.6) weeks"}, {"measurement": "Best overall response: Complete response", "setting": "[1]; [7]", "result": "0 Patients (%)"}, {"measurement": "Best overall response: Not evaluable (postbaseline scan not readable)", "setting": "[1]; [7]", "result": "2 (7) Patients (%)"}, {"measurement": "Best overall response: Partial response", "setting": "[1]; [7]", "result": "3 (10) Patients (%)"}, {"measurement": "Best overall response: Progressive disease", "setting": "[1]; [7]", "result": "3 (10) Patients (%)"}, {"measurement": "Best overall response: Stable disease", "setting": "[1]; [7]", "result": "21 (72) Patients (%)"}, {"measurement": "Best overall response: Complete response", "setting": "[1]; [8]", "result": "0 Patients (%)"}, {"measurement": "Best overall response: Not evaluable (postbaseline scan not readable)", "setting": "[1]; [8]", "result": "3 (10) Patients (%)"}, {"measurement": "Best overall response: Partial response", "setting": "[1]; [8]", "result": "7 (24) Patients (%)"}, {"measurement": "Best overall response: Progressive disease", "setting": "[1]; [8]", "result": "3 (10) Patients (%)"}, {"measurement": "Best overall response: Stable disease", "setting": "[1]; [8]", "result": "16 (55) Patients (%)"}, {"measurement": "Partial response", "setting": "[1]; GCIG criteria (RECIST 1.1 and CA 125), expansion ovarian cancer (7 of 29)", "result": 24.1, "unit": "%"}, {"measurement": "Objective response rate (ORR)", "setting": "[1]; GCIG criteria (central read), expansion ovarian cancer, 95% CI 10.3%–43.5%", "result": 24.1, "unit": "%"}, {"measurement": "Progressive disease", "setting": "[1]; GCIG criteria, expansion ovarian cancer (3 of 29)", "result": 10.3, "unit": "%"}, {"measurement": "Stable disease", "setting": "[1]; GCIG criteria, expansion ovarian cancer (16 of 29)", "result": 55.2, "unit": "%"}, {"measurement": "Median (80% CI) PFS", "setting": "[1]; Kaplan-Meier, ovarian cancer patients from dose-escalation (n = 4) and dose-expansion (n = 29)", "result": "34.1 (31.1–not estimable) weeks"}, {"measurement": "Best overall response: Complete response", "setting": "[1]; [9]", "result": "0 Patients (%)"}, {"measurement": "Best overall response: Not evaluable (postbaseline scan not readable)", "setting": "[1]; [9]", "result": "2 (7) Patients (%)"}, {"measurement": "Best overall response: Partial response", "setting": "[1]; [9]", "result": "3 (10) Patients (%)"}, {"measurement": "Best overall response: Progressive disease", "setting": "[1]; [9]", "result": "4 (14) Patients (%)"}, {"measurement": "Best overall response: Stable disease", "setting": "[1]; [9]", "result": "20 (69) Patients (%)"}, {"measurement": "Progressive disease", "setting": "[1]; RECIST 1.1, expansion ovarian cancer (3 of 29)", "result": 10.3, "unit": "%"}, {"measurement": "Stable disease as best response", "setting": "[1]; RECIST 1.1, expansion ovarian cancer (21 of 29)", "result": 72.4, "unit": "%"}, {"measurement": "Median duration of response", "setting": "[1]; RECIST 1.1, expansion ovarian cancer, 95% CI: 16.1–34.1", "result": 24.1, "unit": "weeks"}, {"measurement": "Objective response rate (ORR)", "setting": "[1]; RECIST 1.1 central read, expansion ovarian cancer, 95% CI 2.0%–28.0%", "result": 10.3, "unit": "%"}, {"measurement": "Partial response", "setting": "[1]; RECIST 1.1 central, expansion ovarian cancer (3 of 29)", "result": 10.3, "unit": "%"}, {"measurement": "Duration of partial response, individual patients", "setting": "[1]; by GCIG criteria, same three ovarian cancer patients", "result": "16.1 weeks and 65.6 weeks and 74.9 weeks"}, {"measurement": "Duration of partial response, individual patients", "setting": "[1]; by RECIST 1.1, three ovarian cancer patients", "result": "34.1 weeks and 24.1 weeks and 16.1 weeks"}]}
